Results reported in ChEMBL document CHEMBL4665639, “N-Benzylanilines as Fatty Acid Synthesis Inhibitors against Biofilm-related Methicillin-resistant Staphylococcus aureus” (ACS Med Chem Lett, 2019).
Values after ≈ are worked out from the molar mass of the structure shown. Active and inactive are the calls of the source. The rule behind the calls is not given here.

How the values were obtained:
Enterococcus faecium = assay: Antibacterial activity against Enterococcus faecium assessed as bacterial growth inhibition after 24 hrs by CLSI protocol based broth microdilution assay; format: functional
Staphylococcus aureus [1] = assay: Antibacterial activity against methicillin-resistant Staphylococcus aureus clinical isolate 13 assessed as bacterial growth inhibition after 24 hrs by CLSI protocol based broth microdilution assay; format: functional
Procedure, shortened: (§1)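 Broth dilution MIC against 19 multidrug-resistant clinical S. aureus isolates, each taken from a different specimen type.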

Staphylococcus aureus [2] = assay: Antibiofilm activity against methicillin-resistant Staphylococcus aureus clinical isolate 18 assessed as disruption of preformed biofilm up to 2 mg/L after 24 hrs by MTT assay; format: functional, organism-based; conditions: dose mg/L <=2, time 24.0 hrs
Procedure, shortened: (§2)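 Biofilms of clinical MRSA isolates that form biofilm in culture were preformed for 24 h and then exposed to compound to measure disruption. Significance of control vs treated is given at p < 0.05, 0.01 and 0.001.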

Staphylococcus aureus [3] = assay: Antibacterial activity against methicillin-resistant Staphylococcus aureus clinical isolate 18 assessed as bacterial growth inhibition after 24 hrs by CLSI protocol based broth microdilution assay; format: functional; procedure, shortened: as §1
Staphylococcus aureus [4] = assay: Antibiofilm activity against methicillin-resistant Staphylococcus aureus clinical isolate 17 assessed as disruption of preformed biofilm up to 2 mg/L after 24 hrs by MTT assay; format: functional, organism-based; conditions: dose mg/L <=2, time 24.0 hrs; procedure, shortened: as §2
Staphylococcus aureus [5] = assay: Antibacterial activity against methicillin-resistant Staphylococcus aureus clinical isolate 6 assessed as bacterial growth inhibition after 24 hrs by CLSI protocol based broth microdilution assay; format: functional; procedure, shortened: as §1
Staphylococcus aureus [6] = assay: Antibacterial activity against methicillin-resistant Staphylococcus aureus clinical isolate 2 assessed as bacterial growth inhibition after 24 hrs by CLSI protocol based broth microdilution assay; format: functional; procedure, shortened: as §1
Staphylococcus aureus [7] = assay: Antibiofilm activity against methicillin-resistant Staphylococcus aureus clinical isolate 3 assessed as disruption of preformed biofilm up to 2 mg/L after 24 hrs by MTT assay; format: functional, organism-based; conditions: dose mg/L <=2, time 24.0 hrs; procedure, shortened: as §2
Staphylococcus aureus [8] = assay: Antibacterial activity against methicillin-resistant Staphylococcus aureus clinical isolate 3 assessed as bacterial growth inhibition after 24 hrs by CLSI protocol based broth microdilution assay; format: functional; procedure, shortened: as §1
Staphylococcus aureus [9] = assay: Antibiofilm activity against methicillin-resistant Staphylococcus aureus clinical isolate 4 assessed as disruption of preformed biofilm up to 2 mg/L after 24 hrs by MTT assay; format: functional, organism-based; conditions: dose mg/L <=2, time 24.0 hrs; procedure, shortened: as §2
L02 = assay: Cytotoxicity against human L02 cells assessed as reduction in cell viability at 80 mg/L after 24 hrs by MTT assay relative to control; format: cell-based; conditions: l02, 24 h, at 80 µg/mL
Staphylococcus aureus [10] = assay: Antibacterial activity against methicillin-resistant Staphylococcus aureus clinical isolate 15 assessed as bacterial growth inhibition after 24 hrs by CLSI protocol based broth microdilution assay; format: functional; procedure, shortened: as §1
Candida albicans = assay: Antifungal activity against Candida albicans assessed as fungal growth inhibition after 24 hrs by CLSI protocol based broth microdilution assay; format: functional
Staphylococcus aureus [11] = assay: Antibacterial activity against methicillin-resistant Staphylococcus aureus clinical isolate 1 assessed as bacterial growth inhibition after 24 hrs by CLSI protocol based broth microdilution assay; format: functional; procedure, shortened: as §1
Staphylococcus aureus [12] = assay: Antibiofilm activity against methicillin-resistant Staphylococcus aureus clinical isolate 5 assessed as disruption of preformed biofilm up to 2 mg/L after 24 hrs by MTT assay; format: functional, organism-based; conditions: dose mg/L <=2, time 24.0 hrs; procedure, shortened: as §2
Staphylococcus aureus [13] = assay: Antibacterial activity against methicillin-resistant Staphylococcus aureus clinical isolate 12 assessed as bacterial growth inhibition after 24 hrs by CLSI protocol based broth microdilution assay; format: functional; procedure, shortened: as §1
Staphylococcus aureus [14] = assay: Binding affinity to Staphylococcus aureus ATCC 6538 fabI expressed in Escherichia coli BL21 (DE3) assessed as tetramer transition of partial dimer resulting in peak shift at 1:10:10 ratio incubated for overnight in presence of NADP+ by analytical size exclusion chromatography; conditions: time 12.0 hrs
Staphylococcus aureus [15] = assay: Antibiofilm activity against methicillin-resistant Staphylococcus aureus clinical isolate 11 assessed as disruption of preformed biofilm up to 2 mg/L after 24 hrs by MTT assay; format: functional, organism-based; conditions: dose mg/L <=2, time 24.0 hrs; procedure, shortened: as §2
Staphylococcus aureus [16] = assay: Antibiofilm activity against methicillin-resistant Staphylococcus aureus ATCC 43300 assessed as inhibition of biofilm at 0.5 to 2 mg/L after 24 hrs by MTT assay; format: functional, organism-based; conditions: dose mg/L 0.5-2, time 24.0 hrs
Procedure, shortened: (§3)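 Biofilm growth of MRSA ATCC 43300 measured in the presence of compound in cultivation plates, with a DMSO control. Significance of control vs treated is given at p < 0.05, 0.01 and 0.001.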

Staphylococcus aureus [17] = assay: Antibacterial activity against methicillin-resistant Staphylococcus aureus clinical isolate 9 assessed as bacterial growth inhibition after 24 hrs by CLSI protocol based broth microdilution assay; format: functional; procedure, shortened: as §1
Staphylococcus aureus [18] = assay: Antibacterial activity against methicillin-resistant Staphylococcus aureus clinical isolate 14 assessed as bacterial growth inhibition after 24 hrs by CLSI protocol based broth microdilution assay; format: functional; procedure, shortened: as §1
Staphylococcus aureus [19] = assay: Antibiofilm activity against methicillin-resistant Staphylococcus aureus clinical isolate 2 assessed as disruption of preformed biofilm up to 2 mg/L after 24 hrs by MTT assay; format: functional, organism-based; conditions: dose mg/L <=2, time 24.0 hrs; procedure, shortened: as §2
Bacillus cereus = assay: Antibacterial activity against Bacillus cereus assessed as bacterial growth inhibition after 24 hrs by CLSI protocol based broth microdilution assay; format: functional
Staphylococcus aureus [20] = assay: Antibiofilm activity against methicillin-resistant Staphylococcus aureus clinical isolate 12 assessed as disruption of preformed biofilm up to 2 mg/L after 24 hrs by MTT assay; format: functional, organism-based; conditions: dose mg/L <=2, time 24.0 hrs; procedure, shortened: as §2
Escherichia coli = assay: Antibacterial activity against Escherichia coli assessed as bacterial growth inhibition after 24 hrs by CLSI protocol based broth microdilution assay; format: functional
Staphylococcus aureus [21] = assay: Antibacterial activity against methicillin-resistant Staphylococcus aureus clinical isolate 17 assessed as bacterial growth inhibition after 24 hrs by CLSI protocol based broth microdilution assay; format: functional; procedure, shortened: as §1
Staphylococcus aureus [22] = assay: Antibiofilm activity against methicillin-resistant Staphylococcus aureus ATCC 43300 assessed as reduction in biofilm biomass up to 1 mg/L after 24 hrs by scanning electronic microscopic imaging analysis; format: functional, organism-based; conditions: dose mg/L <=1, time 24.0 hrs
Procedure, shortened: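 Scanning electron microscopy of 24 h MRSA ATCC 43300 biofilm, untreated or grown with stepwise increasing compound concentrations.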

Staphylococcus aureus [23] = assay: Antibiofilm activity against methicillin-resistant Staphylococcus aureus clinical isolate 6 assessed as disruption of preformed biofilm up to 2 mg/L after 24 hrs by MTT assay; format: functional, organism-based; conditions: dose mg/L <=2, time 24.0 hrs; procedure, shortened: as §2
Staphylococcus aureus [24] = assay: Antibiofilm activity against methicillin-resistant Staphylococcus aureus ATCC 43300 assessed as reduction in biofilm biomass at 0.5 to 4 mg/L after 24 hrs by MTT assay; format: functional, organism-based; conditions: dose mg/L 0.5-4, time 24.0 hrs; procedure, shortened: as §3
GES1 = assay: Cytotoxicity against human GES1 cells assessed as reduction in cell viability at 80 mg/L after 24 hrs by MTT assay relative to control; format: cell-based; conditions: ges1, 24 h, at 80 µg/mL
Staphylococcus aureus [25] = assay: Inhibition of Staphylococcus aureus ATCC 6538 fabI expressed in Escherichia coli BL21 (DE3) assessed as oxidation of NADPH to NADP+ using trans-2-octenoyl CoA as substrate incubated for 2 hrs in presence of NADPH by spectrophotometric analysis
Staphylococcus aureus [26] = assay: Antibacterial activity against methicillin-resistant Staphylococcus aureus clinical isolate 4 assessed as bacterial growth inhibition after 24 hrs by CLSI protocol based broth microdilution assay; format: functional; procedure, shortened: as §1
Staphylococcus aureus [27] = assay: Antibacterial activity against methicillin-resistant Staphylococcus aureus clinical isolate 5 assessed as bacterial growth inhibition after 24 hrs by CLSI protocol based broth microdilution assay; format: functional; procedure, shortened: as §1
Staphylococcus aureus [28] = assay: Antibacterial activity against methicillin-resistant Staphylococcus aureus clinical isolate 19 assessed as bacterial growth inhibition after 24 hrs by CLSI protocol based broth microdilution assay; format: functional; procedure, shortened: as §1
Staphylococcus aureus [29] = assay: Antibacterial activity against methicillin-resistant Staphylococcus aureus clinical isolate 8 assessed as bacterial growth inhibition after 24 hrs by CLSI protocol based broth microdilution assay; format: functional; procedure, shortened: as §1
Pseudomonas aeruginosa = assay: Antibacterial activity against Pseudomonas aeruginosa assessed as bacterial growth inhibition after 24 hrs by CLSI protocol based broth microdilution assay; format: functional
Staphylococcus aureus [30] = assay: Antibacterial activity against methicillin-resistant Staphylococcus aureus clinical isolate 11 assessed as bacterial growth inhibition after 24 hrs by CLSI protocol based broth microdilution assay; format: functional; procedure, shortened: as §1
Candida tropicalis = assay: Antifungal activity against Candida tropicalis assessed as fungal growth inhibition after 24 hrs by CLSI protocol based broth microdilution assay; format: functional
Staphylococcus aureus [31] = assay: Antibacterial activity against methicillin-resistant Staphylococcus aureus clinical isolate 7 assessed as bacterial growth inhibition after 24 hrs by CLSI protocol based broth microdilution assay; format: functional; procedure, shortened: as §1
Staphylococcus aureus [32] = assay: Antibacterial activity against Staphylococcus aureus assessed as bacterial growth inhibition after 24 hrs by CLSI protocol based broth microdilution assay; format: functional
Staphylococcus aureus [33] = assay: Antibacterial activity against methicillin-resistant Staphylococcus aureus clinical isolate 10 assessed as bacterial growth inhibition after 24 hrs by CLSI protocol based broth microdilution assay; format: functional; procedure, shortened: as §1
Staphylococcus aureus [34] = assay: Antibacterial activity against methicillin-resistant Staphylococcus aureus clinical isolate 16 assessed as bacterial growth inhibition after 24 hrs by CLSI protocol based broth microdilution assay; format: functional; procedure, shortened: as §1
Staphylococcus aureus [35] = assay: Antibiofilm activity against methicillin-resistant Staphylococcus aureus clinical isolate 16 assessed as disruption of preformed biofilm up to 2 mg/L after 24 hrs by MTT assay; format: functional, organism-based; conditions: dose mg/L <=2, time 24.0 hrs; procedure, shortened: as §2
Staphylococcus aureus [36] = assay: Antibacterial activity against methicillin-resistant Staphylococcus aureus assessed as bacterial growth inhibition after 24 hrs by CLSI protocol based broth microdilution assay; format: functional

In the case of Oc1c(Br)cc(Cl)cc1CNc1cc(C(F)(F)F)ccc1Cl, the MIC (Enterococcus faecium) is reported as at most 2 µg/mL, the MIC (Staphylococcus aureus [1]) is reported as at most 1 µg/mL and the Activity (Staphylococcus aureus [2]) is reported as “Active”. The MIC (Staphylococcus aureus [3]) was at most 1 µg/mL, the Activity (Staphylococcus aureus [4]) was “Active” and the MIC (Staphylococcus aureus [5]) was at most 1 µg/mL. The MIC (Staphylococcus aureus [6]) was at most 1 µg/mL, the Activity (Staphylococcus aureus [7]) was “Active” and the MIC (Staphylococcus aureus [8]) was at most 1 µg/mL. For the same compound, the Activity (Staphylococcus aureus [9]) was “Active”, the Activity (L02) was 50% and the MIC (Staphylococcus aureus [10]) was at most 1 µg/mL. For the same compound, the MIC (Candida albicans) was at least 64 µg/mL, the MIC (Staphylococcus aureus [11]) was at most 1 µg/mL and the Activity (Staphylococcus aureus [12]) was “Active”. The MIC (Staphylococcus aureus [13]) was at most 1 µg/mL, the Activity (Staphylococcus aureus [14]) was “Active” and the Activity (Staphylococcus aureus [15]) was “Active”. The inhibition (Staphylococcus aureus [16]) was “Active”, the MIC (Staphylococcus aureus [17]) was at most 1 µg/mL and the MIC (Staphylococcus aureus [18]) was at most 1 µg/mL. For the same compound, the Activity (Staphylococcus aureus [19]) was “Active”, the MIC (Bacillus cereus) was at most 2 µg/mL and the Activity (Staphylococcus aureus [20]) was “Active”. For the same compound, the MIC (Escherichia coli) was at least 64 µg/mL, the MIC (Staphylococcus aureus [21]) was at most 1 µg/mL and the inhibition (Staphylococcus aureus [22]) was “Active”. For the same compound, the Activity (Staphylococcus aureus [23]) was “Active”, the Activity (Staphylococcus aureus [24]) was “Active” and the Activity (GES1) was 50%. The inhibition (Staphylococcus aureus [25]) was “Active”, the MIC (Staphylococcus aureus [26]) was at most 1 µg/mL and the MIC (Staphylococcus aureus [27]) was at most 1 µg/mL. It also gave an MIC (Staphylococcus aureus [28]) of at most 1 µg/mL, an MIC (Staphylococcus aureus [29]) of at most 1 µg/mL and an MIC (Pseudomonas aeruginosa) of at least 64 µg/mL. It also gave an MIC (Staphylococcus aureus [30]) of at most 1 µg/mL, an MIC (Candida tropicalis) of at least 64 µg/mL and an MIC (Staphylococcus aureus [31]) of at most 1 µg/mL. For the same compound, the MIC (Staphylococcus aureus [32]) was at most 2 µg/mL, the MIC (Staphylococcus aureus [33]) was at most 1 µg/mL and the MIC (Staphylococcus aureus [34]) was at most 1 µg/mL. The Activity (Staphylococcus aureus [35]) was “Active”.

Compound Oc1c(Br)cc(Br)cc1CNc1cc(C(F)(F)F)ccc1Cl has an MIC (Enterococcus faecium) of at most 2 µg/mL, an MIC (Candida albicans) of at least 64 µg/mL and an MIC (Bacillus cereus) of at most 2 µg/mL. For the same compound, the MIC (Escherichia coli) was at least 64 µg/mL, the Activity (Staphylococcus aureus [24]) was “Active” and the inhibition (Staphylococcus aureus [25]) was “Active”. The MIC (Pseudomonas aeruginosa) was at least 64 µg/mL, the MIC (Candida tropicalis) was at least 64 µg/mL and the MIC (Staphylococcus aureus [32]) was 1 µg/mL (≈ 2.18 µM). For the same compound, the MIC (Staphylococcus aureus [36]) was 1 µg/mL (≈ 2.18 µM).
